Test results: the array DNA melting data of Ke et al. (doi:10.1101/2024.01.08.574731)

Assays:
[1] = melting temperature; fluorescence melt of hairpins on a sequencing array, two-state fit, raised by 9.35 °C to match UV melts; conditions: sodium 0.088 M
In short: (§1)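 Melting temperature and folding enthalpy were derived from bootstrapped two-state fits. The fitted temperatures were raised by 9.35 °C to agree with UV melts, and four replicates were combined by inverse variance. The underlying data were Cy3 fluorescence images of library hairpins, with annealed Cy3 and quencher oligos, on a sequenced MiSeq flow cell in 50 mM Na-HEPES pH 8.0, 25 mM NaCl, taken in 2.5 °C steps up to 60 °C, normalised to pre-quench Cy3 and to control constructs.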

[2] = folding enthalpy; higher = less favourable; fluorescence melt of hairpins on a sequencing array, two-state fit; conditions: sodium 0.088 M
In short: as §1

## GATCGCTGGAGCGATC ((((((....))))))
[1]
  Tm: 68.5 °C
[2]
  folding enthalpy: -37.8 kcal/mol

## GATCGCTGTCGCGATC ((((((....))))))
[1]
  Tm: 68.4 °C
[2]
  folding enthalpy: -30.2 kcal/mol

## GATCGCTTGCGCGATC ((((((....))))))
[1]
  Tm: 67.1 °C
[2]
  folding enthalpy: -30.3 kcal/mol

## GATCGGAACCCCGATC ((((((....))))))
[1]
  Tm: 54.1 °C
[2]
  folding enthalpy: -40 kcal/mol

## GATCGGAAGACCGATC ((((((....))))))
[1]
  Tm: 52.8 °C
[2]
  folding enthalpy: -29 kcal/mol

## GATCGGAATTCCGATC ((((((....))))))
[1]
  Tm: 56.6 °C
[2]
  folding enthalpy: -51 kcal/mol

## GATCGGACACCGATC ((((((...))))))
[1]
  Tm: 57.1 °C
[2]
  folding enthalpy: -33.4 kcal/mol

## GATCGGACTGCCGATC ((((((....))))))
[1]
  Tm: 55.5 °C
[2]
  folding enthalpy: -42 kcal/mol

## GATCGGATTCCGATC ((((((...))))))
[1]
  Tm: 54.6 °C
[2]
  folding enthalpy: -44.6 kcal/mol

## GATCGGATTTCCGATC ((((((....))))))
[1]
  Tm: 57.5 °C
[2]
  folding enthalpy: -36.5 kcal/mol

## GATCGGCATCCGATC ((((((...))))))
[1]
  Tm: 55.3 °C
[2]
  folding enthalpy: -40.1 kcal/mol

## GATCGGCCACCCGATC ((((((....))))))
[1]
  Tm: 54.9 °C
[2]
  folding enthalpy: -39.9 kcal/mol

## GATCGGCCCTCCGATC ((((((....))))))
[1]
  Tm: 56.7 °C
[2]
  folding enthalpy: -39.9 kcal/mol

## GATCGGCCTTCCGATC ((((((....))))))
[1]
  Tm: 56.1 °C
[2]
  folding enthalpy: -41.3 kcal/mol

## GATCGGCGCACCGATC ((((((....))))))
[1]
  Tm: 59.9 °C
[2]
  folding enthalpy: -37.4 kcal/mol

## GATCGGCGGACCGATC ((((((....))))))
[1]
  Tm: 57.2 °C
[2]
  folding enthalpy: -38.8 kcal/mol

## GATCGGCGGTCCGATC ((((((....))))))
[1]
  Tm: 55.5 °C
[2]
  folding enthalpy: -43.3 kcal/mol

## GATCGGCTACCGATC ((((((...))))))
[1]
  Tm: 56 °C
[2]
  folding enthalpy: -33.9 kcal/mol

## GATCGGCTCACCGATC ((((((....))))))
[1]
  Tm: 57.4 °C
[2]
  folding enthalpy: -38.8 kcal/mol

## GATCGGCTCCCCGATC ((((((....))))))
[1]
  Tm: 55.2 °C
[2]
  folding enthalpy: -42.1 kcal/mol

## GATCGGCTCGCCGATC ((((((....))))))
[1]
  Tm: 69.3 °C
[2]
  folding enthalpy: -35.9 kcal/mol

## GATCGGCTGACCGATC ((((((....))))))
[1]
  Tm: 56.2 °C
[2]
  folding enthalpy: -40.4 kcal/mol

## GATCGGCTGTCCGATC ((((((....))))))
[1]
  Tm: 56.3 °C
[2]
  folding enthalpy: -39.6 kcal/mol

## GATCGGCTTCCGATC ((((((...))))))
[1]
  Tm: 56.1 °C
[2]
  folding enthalpy: -44.9 kcal/mol

## GATCGGGACTCCGATC ((((((....))))))
[1]
  Tm: 61 °C
[2]
  folding enthalpy: -39.7 kcal/mol

## GATCGGGAGACCGATC ((((((....))))))
[1]
  Tm: 63.8 °C
[2]
  folding enthalpy: -32.6 kcal/mol

## GATCGGGAGGCCGATC ((((((....))))))
[1]
  Tm: 56.2 °C
[2]
  folding enthalpy: -46.1 kcal/mol

## GATCGGGAGTCCGATC ((((((....))))))
[1]
  Tm: 56.5 °C
[2]
  folding enthalpy: -39.6 kcal/mol

## GATCGGGCGCCGATC ((((((...))))))
[1]
  Tm: 55 °C
[2]
  folding enthalpy: -46.3 kcal/mol

## GATCGGGCGTCCGATC ((((((....))))))
[1]
  Tm: 58.2 °C
[2]
  folding enthalpy: -37.2 kcal/mol

## GATCGGGGAAACTCGATC (((((.(....).)))))
[1]
  Tm: 51.2 °C
[2]
  folding enthalpy: -33.1 kcal/mol

## GATCGGGGACCGATC ((((((...))))))
[1]
  Tm: 66.8 °C
[2]
  folding enthalpy: -37.2 kcal/mol

## GATCGGGGATCCGATC ((((((....))))))
[1]
  Tm: 62.8 °C
[2]
  folding enthalpy: -40.7 kcal/mol

## GATCGGGGCCCGATC ((((((...))))))
[1]
  Tm: 60.5 °C
[2]
  folding enthalpy: -41.2 kcal/mol

## GATCGGGGGCCGATC ((((((...))))))
[1]
  Tm: 54.9 °C
[2]
  folding enthalpy: -40.8 kcal/mol

## GATCGGGGTCCGATC ((((((...))))))
[1]
  Tm: 58.6 °C
[2]
  folding enthalpy: -32.1 kcal/mol

## GATCGGGTACCCGATC ((((((....))))))
[1]
  Tm: 64.9 °C
[2]
  folding enthalpy: -47.6 kcal/mol

## GATCGGGTATCCGATC ((((((....))))))
[1]
  Tm: 65.4 °C
[2]
  folding enthalpy: -37.6 kcal/mol

## GATCGGGTGGCCGATC ((((((....))))))
[1]
  Tm: 57 °C
[2]
  folding enthalpy: -40.4 kcal/mol

## GATCGGGTGTCCGATC ((((((....))))))
[1]
  Tm: 58.3 °C
[2]
  folding enthalpy: -37.7 kcal/mol

## GATCGGGTTTCCGATC ((((((....))))))
[1]
  Tm: 60.7 °C
[2]
  folding enthalpy: -39.9 kcal/mol

## GATCGGTACACCGATC ((((((....))))))
[1]
  Tm: 62.2 °C
[2]
  folding enthalpy: -40.4 kcal/mol

## GATCGGTACCCCGATC ((((((....))))))
[1]
  Tm: 54.4 °C
[2]
  folding enthalpy: -42.5 kcal/mol

## GATCGGTACCCGATC ((((((...))))))
[1]
  Tm: 57.2 °C
[2]
  folding enthalpy: -39.3 kcal/mol

## GATCGGTATGCCGATC ((((((....))))))
[1]
  Tm: 62.1 °C
[2]
  folding enthalpy: -41.9 kcal/mol

## GATCGGTATTCCGATC ((((((....))))))
[1]
  Tm: 58.4 °C
[2]
  folding enthalpy: -42 kcal/mol

## GATCGGTCAGCCGATC ((((((....))))))
[1]
  Tm: 59.8 °C
[2]
  folding enthalpy: -41.8 kcal/mol

## GATCGGTCCCCCGATC ((((((....))))))
[1]
  Tm: 55.7 °C
[2]
  folding enthalpy: -45 kcal/mol

## GATCGGTCCGCCGATC ((((((....))))))
[1]
  Tm: 60.1 °C
[2]
  folding enthalpy: -42.5 kcal/mol

## GATCGGTCCTCCGATC ((((((....))))))
[1]
  Tm: 59.9 °C
[2]
  folding enthalpy: -38 kcal/mol

## GATCGGTCGGCCGATC ((((((....))))))
[1]
  Tm: 59.4 °C
[2]
  folding enthalpy: -45.8 kcal/mol

## GATCGGTCTCCGATC ((((((...))))))
[1]
  Tm: 57.4 °C
[2]
  folding enthalpy: -43.1 kcal/mol

## GATCGGTCTGCCGATC ((((((....))))))
[1]
  Tm: 62.1 °C
[2]
  folding enthalpy: -41.8 kcal/mol

## GATCGGTGGACCGATC ((((((....))))))
[1]
  Tm: 57.2 °C
[2]
  folding enthalpy: -31.7 kcal/mol

## GATCGGTTAACCGATC ((((((....))))))
[1]
  Tm: 58.8 °C
[2]
  folding enthalpy: -47.3 kcal/mol

## GATCGGTTATCCGATC ((((((....))))))
[1]
  Tm: 58.9 °C
[2]
  folding enthalpy: -36.8 kcal/mol

## GATCGGTTGTCCGATC ((((((....))))))
[1]
  Tm: 57.1 °C
[2]
  folding enthalpy: -33.8 kcal/mol

## GATCGTAAAAACGATC ((((((....))))))
[1]
  Tm: 50.3 °C
[2]
  folding enthalpy: -31.8 kcal/mol

## GATCGTAATCACGATC ((((((....))))))
[1]
  Tm: 53.2 °C
[2]
  folding enthalpy: -45.7 kcal/mol

## GATCGTAATTACGATC ((((((....))))))
[1]
  Tm: 56.3 °C
[2]
  folding enthalpy: -36 kcal/mol

## GATCGTACACACGATC ((((((....))))))
[1]
  Tm: 54.4 °C
[2]
  folding enthalpy: -40.7 kcal/mol

## GATCGTACGGACGATC ((((((....))))))
[1]
  Tm: 54.4 °C
[2]
  folding enthalpy: -45.6 kcal/mol

## GATCGTACTACGATC ((((((...))))))
[1]
  Tm: 56.5 °C
[2]
  folding enthalpy: -36.3 kcal/mol

## GATCGTACTGACGATC ((((((....))))))
[1]
  Tm: 55.2 °C
[2]
  folding enthalpy: -36.2 kcal/mol

## GATCGTAGCCACGATC ((((((....))))))
[1]
  Tm: 56.2 °C
[2]
  folding enthalpy: -39.3 kcal/mol

## GATCGTATAACGATC ((((((...))))))
[1]
  Tm: 55.7 °C
[2]
  folding enthalpy: -47.3 kcal/mol

## GATCGTATCAACGATC ((((((....))))))
[1]
  Tm: 55 °C
[2]
  folding enthalpy: -35.5 kcal/mol

## GATCGTATCACGATC ((((((...))))))
[1]
  Tm: 58.4 °C
[2]
  folding enthalpy: -37.6 kcal/mol

## GATCGTATCTACGATC ((((((....))))))
[1]
  Tm: 57.6 °C
[2]
  folding enthalpy: -37.9 kcal/mol

## GATCGTATGAACGATC ((((((....))))))
[1]
  Tm: 53.6 °C
[2]
  folding enthalpy: -31 kcal/mol

## GATCGTCAAAACGATC ((((((....))))))
[1]
  Tm: 55.1 °C
[2]
  folding enthalpy: -40 kcal/mol

## GATCGTCACACGATC ((((((...))))))
[1]
  Tm: 57 °C
[2]
  folding enthalpy: -37.8 kcal/mol
